EC50 and CC50 data for 21 molecules are collected here from ChEMBL document CHEMBL1777805, “2-Arylmethylaminomethyl-5,6-dihydroxychromone derivatives with selective anti-HCV activity” (Bioorg Med Chem Lett, 2011).

One series relates to Hepatitis C virus. Description: Antiviral activity against HCV in human HuH7 cells assessed as inhibition of RNA replication after 4 days by FRET-based assay. It counts as functional, organism-based, Hepacivirus hominis. Particulars: Huh-7, 96 h. A digest of the protocol:
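Huh-7 cells carrying an HCV replicon were seeded at 5 × 10³/well in complete DMEM with 500 µg/mL G418 and held 24 h at 37 °C, 5% CO₂. The medium was then refreshed and compounds were added at 0.1–100 µM (seven levels) from DMSO stock. After 4 days at 37 °C, cells were lysed. NS3 protease FRET signal was read at 340 ex/490 em. IFN-α2b (10000 units/well) served as positive control.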

Series [1] in a line: Cytotoxicity against human HuH7 cells assessed as reduction in cell proliferation. It counts as cell-based, Huh-7.

In general, EC50 refers to the concentration that produces a half-maximal response. Usually CC50 stands for the concentration at which the toxic effect on the cells reaches its halfway point.

Regarding `O=c1cc(CNCc2ccccc2)oc2ccc(O)c(O)c12`, the concentration for a half-maximal effect (EC50) in the series with Hepatitis C virus was more than 100 µM. The CC50 in series [1] was more than 100 µM.

As for `O=c1cc(CNCc2ccccc2Cl)oc2ccc(O)c(O)c12`, the EC50 with Hepatitis C virus is more than 100 µM. The CC50 in series [1] is more than 100 µM.

Consider `O=c1cc(CNCc2ccccc2Br)oc2ccc(O)c(O)c12`, for which the EC50 with Hepatitis C virus was more than 100 µM. The CC50 in series [1] was more than 100 µM.

Turning to `O=c1cc(CNCc2ccccc2I)oc2ccc(O)c(O)c12`, the concentration giving a half-maximal response (EC50) in the series with Hepatitis C virus came to 6.3 µM. Also, the CC50 in series [1] amounted to 87.3 µM.

Consider `O=c1cc(CNCc2ccccc2O)oc2ccc(O)c(O)c12`, for which the EC50 in the series with Hepatitis C virus was more than 100 µM. In addition, the CC50 in series [1] is more than 100 µM.

Regarding `O=c1cc(CNCc2ccccc2[N+](=O)[O-])oc2ccc(O)c(O)c12`, the concentration for a half-maximal effect (EC50) in the series with Hepatitis C virus was more than 100 µM. Moreover, in series [1], the 50% cytotoxic concentration (CC50) amounted to 41.3 µM.

`Cc1ccccc1CNCc1cc(=O)c2c(O)c(O)ccc2o1`: in the series on Hepatitis C virus, the EC50 was 1.2 µM. For the same molecule, in series [1], the CC50 was 52.2 µM.

Turning to `O=c1cc(CNCc2cccc(F)c2)oc2ccc(O)c(O)c12`, the EC50 in the series on Hepatitis C virus was more than 100 µM. In series [1], the CC50 was more than 100 µM.

As for `O=c1cc(CNCc2cccc(Br)c2)oc2ccc(O)c(O)c12`, the EC50 with Hepatitis C virus is 3.6 µM. Further, the CC50 in series [1] is more than 100 µM.

In the case of `O=c1cc(CNCc2cccc(I)c2)oc2ccc(O)c(O)c12`, the EC50 in the series on Hepatitis C virus stood at 7.3 µM. Also, in series [1], the half-maximal cytotoxic concentration (CC50) was more than 100 µM.

Take `O=c1cc(CNCc2cccc(O)c2)oc2ccc(O)c(O)c12`: the EC50 in the series on Hepatitis C virus was more than 100 µM. Moreover, the CC50 in series [1] was more than 100 µM.

With `O=c1cc(CNCc2cccc([N+](=O)[O-])c2)oc2ccc(O)c(O)c12`, the EC50 with Hepatitis C virus was more than 100 µM. The CC50 in series [1] was more than 100 µM.

As for `Cc1cccc(CNCc2cc(=O)c3c(O)c(O)ccc3o2)c1`, in the series with Hepatitis C virus, the EC50 is 2 µM. Besides, the CC50 in series [1] is more than 100 µM.

For `O=c1cc(CNCc2ccc(F)cc2)oc2ccc(O)c(O)c12`, the EC50 in the series with Hepatitis C virus was more than 100 µM. For the same molecule, the CC50 in series [1] is more than 100 µM.

As for `O=c1cc(CNCc2ccc(Br)cc2)oc2ccc(O)c(O)c12`, in the series with Hepatitis C virus, the concentration for a half-maximal effect (EC50) was more than 100 µM. In addition, the CC50 in series [1] is more than 100 µM.

For `O=c1cc(CNCc2ccc(I)cc2)oc2ccc(O)c(O)c12`, in the series with Hepatitis C virus, the EC50 was 4.1 µM. The CC50 in series [1] was 41.7 µM.

Turning to `O=c1cc(CNCc2ccc(O)cc2)oc2ccc(O)c(O)c12`, the EC50 in the series on Hepatitis C virus was more than 100 µM. Further, the CC50 in series [1] worked out at 62.7 µM.

As for `O=c1cc(CNCc2ccc([N+](=O)[O-])cc2)oc2ccc(O)c(O)c12`, the concentration giving a half-maximal response (EC50) with Hepatitis C virus was more than 100 µM. Besides, in series [1], the CC50 was 73.3 µM.

For `Cc1ccc(CNCc2cc(=O)c3c(O)c(O)ccc3o2)cc1`, the EC50 in the series with Hepatitis C virus came out at 5.7 µM. For the same molecule, in series [1], the CC50 was more than 100 µM.

On to `O=c1cc(CNCc2ccc(Cl)cc2)oc2ccc(O)c(O)c12`, for which the EC50 with Hepatitis C virus is more than 100 µM. The CC50 in series [1] is more than 100 µM.

As to `O=c1cc(CNCc2cccc(Cl)c2)oc2ccc(O)c(O)c12`, the 50% effective concentration (EC50) with Hepatitis C virus was 14 µM. Besides, the CC50 in series [1] is more than 100 µM.
